# ChEMBL document CHEMBL1127500, “Structure-activity studies of benzimidazole-based DNA-cleaving agents. Comparison of benzimidazole, pyrrolobenzimidazole, and tetrahydropyridobenzimidazole analogues” (1994)
# What was measured:
# Type in all cases: functional
# A549 = test: Antitumor activity against A549/ATCC cell line; conditions: Homo sapiens
# Method in brief: (§1)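 Drugs were screened against a panel of up to 60 human cancer cell lines. The end-point was LC50, the drug concentration lethal to 50% of the cancer cells. Values were expressed as log LC50 and plotted as mean graphs centred on the log of the panel-mean LC50. Bars to the right mark lines with lower log LC50 than the mean.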
# CCRF-CEM = test: Antitumor activity against CCRF-CEM leukemia cell line; conditions: Homo sapiens, read-out: Log LC50 (the source's name) (converted); method in brief: as §1
# COLO 205 = test: Antitumor activity against COLO 205 cell line; conditions: Homo sapiens, read-out: Log LC50 (the source's name) (converted); method in brief: as §1
# DMS-114 = test: Antitumor activity against DMS 114 cell line; conditions: Homo sapiens; method in brief: as §1
# EKVX = test: Antitumor activity against EKVX cell line; conditions: Homo sapiens; method in brief: as §1
# HCT-116 = test: Antitumor activity against HCT116 cell line; conditions: Homo sapiens, read-out: Log LC50 (the source's name) (converted); method in brief: as §1
# HOP-62 = test: Antitumor activity against HOP-62 cell line; conditions: Homo sapiens; method in brief: as §1
# HL-60 = test: Antitumor activity against HL-60(TB) leukemia cell line; conditions: Homo sapiens, read-out: Log LC50 (the source's name) (converted); method in brief: as §1
# HOP-92 = test: Antitumor activity against HOP-92 cell line; conditions: Homo sapiens, read-out: Log LC50 (the source's name) (converted); method in brief: as §1
# HT-29 = test: Antitumor activity against HT 29 cell line; conditions: Homo sapiens, read-out: Log LC50 (the source's name) (converted); method in brief: as §1
# K562 = test: Antitumor activity against K-562 leukemia cell line; conditions: Homo sapiens, read-out: Log LC50 (the source's name) (converted); method in brief: as §1
# KM12 = test: Antitumor activity against KM 12 cell line; conditions: Homo sapiens, read-out: Log LC50 (the source's name) (converted); method in brief: as §1
# KM-20L2 = test: Antitumor activity against KM 20L2 cell line; conditions: Homo sapiens; method in brief: as §1
# IGROV-1 = test: Antitumor activity against IGROVI cell line; conditions: Homo sapiens; method in brief: as §1
# LXFL 529 = test: Antitumor activity against […] cell line; conditions: Homo sapiens; method in brief: as §1
# M14 = test: Antitumor activity against M 14 cell line; conditions: Homo sapiens; method in brief: as §1
# M19-MEL = test: Antitumor activity against M 19-MEL cell line; conditions: Homo sapiens; method in brief: as §1
# LOX IMVI [1] = test: Antitumor activity against LOX IMVI cell line; conditions: Homo sapiens; method in brief: as §1
# MOLT-4 = test: Antitumor activity against MOLT-4 leukemia cell line; conditions: Homo sapiens; method in brief: as §1
# Malme-3M = test: Antitumor activity against MALME-3M cell line; conditions: Homo sapiens; method in brief: as §1
# NCI-H522 = test: Antitumor activity against NCI-H522 cell line; conditions: Homo sapiens; method in brief: as §1
# NCI-H226 = test: Antitumor activity against NCI-H226 cell line; conditions: Homo sapiens; method in brief: as §1
# OVCAR-8 = test: Antitumor activity against OVCAR-8 cell line; conditions: Homo sapiens, read-out: Log LC50 (the source's name) (converted); method in brief: as §1
# OVCAR-3 = test: Antitumor activity against OVCAR-3 cell line; conditions: Homo sapiens; method in brief: as §1
# NCI-H23 = test: Antitumor activity against NCI-1123 cell line; conditions: Homo sapiens, read-out: Log LC50 (the source's name) (converted); method in brief: as §1
# NCI-H322M = test: Antitumor activity against NCI-H322M cell line; conditions: Homo sapiens, read-out: Log LC50 (the source's name) (converted); method in brief: as §1
# NCI-H460 = test: Antitumor activity against NCI-11460 cell line; conditions: Homo sapiens, read-out: Log LC50 (the source's name) (converted); method in brief: as §1
# OVCAR-5 = test: Antitumor activity against OVCAR-5 cell line; conditions: Homo sapiens; method in brief: as §1
# RPMI-8226 = test: Antitumor activity against RPMI-8226 leukemia cell line; conditions: Homo sapiens, read-out: Log LC50 (the source's name) (converted); method in brief: as §1
# CAKI-1 = test: Antitumor activity against Renal cancer CAKI-1 cell line; conditions: Homo sapiens, read-out: Log LC50 (the source's name) (converted); method in brief: as §1
# 786-0 = test: Antitumor activity against Renal cancer 786-O cell line; conditions: Homo sapiens; method in brief: as §1
# A498 = test: Antitumor activity against Renal cancer A498 cell line; conditions: Homo sapiens, read-out: Log LC50 (the source's name) (converted); method in brief: as §1
# ACHN = test: Antitumor activity against Renal cancer ACHN cell line; conditions: Homo sapiens, read-out: Log LC50 (the source's name) (converted); method in brief: as §1
# SN12C = test: Antitumor activity against Renal cancer SN 12C cell line; conditions: Homo sapiens; method in brief: as §1
# TK-10 = test: Antitumor activity against Renal cancer TK-10 cell line; conditions: Homo sapiens; method in brief: as §1
# UO-31 = test: Antitumor activity against Renal cancer UO-31 cell line; conditions: Homo sapiens; method in brief: as §1
# SK-MEL-2 = test: Antitumor activity against SK-MEL-2 cell line; conditions: Homo sapiens, read-out: Log LC50 (the source's name) (converted); method in brief: as §1
# SF-539 = test: Antitumor activity against SF-539 cell line; conditions: Homo sapiens; method in brief: as §1
# SNB-19 = test: Antitumor activity against SNB-19 cell line; conditions: Homo sapiens
# Method in brief: (§2)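 Screened against a panel of up to 60 human cancer cell lines. Read-out is LC50, the drug concentration lethal to 50% of the cells, expressed as log LC50. The mean log LC50 across the screened lines is the centre line of the mean graph. Each line's deviation from that mean is shown as a bar.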
# SNB- = test: Antitumor activity against SNB-71 cell line; conditions: Homo sapiens, read-out: Log LC50 (the source's name) (converted); method in brief: as §2
# SR = test: Antitumor activity against SR leukemia cell line; conditions: Homo sapiens, read-out: Log LC50 (the source's name) (converted); method in brief: as §2
# SW-620 = test: Antitumor activity against SW-620 cell line; conditions: Homo sapiens; method in brief: as §2
# SK-MEL-5 = test: Antitumor activity against SK-MEL-5 cell line; conditions: Homo sapiens; method in brief: as §2
# SNB-75 = test: Antitumor activity against SNB-75 cell line; conditions: Homo sapiens; method in brief: as §2
# SK-OV-3 = test: Antitumor activity against SK-OV-3 cell line; conditions: Homo sapiens, read-out: Log LC50 (the source's name) (converted); method in brief: as §2
# SK-MEL-28 = test: Antitumor activity against SK-MEL-28 cell line; conditions: Homo sapiens; method in brief: as §2
# UACC-257 = test: Antitumor activity against UACC-257 cell line; conditions: Homo sapiens; method in brief: as §2
# U-251 = test: Antitumor activity against U251 cell line; conditions: Homo sapiens; method in brief: as §2
# UACC-62 = test: Antitumor activity against UACC-62 cell line; conditions: Homo sapiens, read-out: Log LC50 (the source's name) (converted); method in brief: as §2
# [2] = Mean log10 LC50 was determined; method in brief: as §2
# DMS-273 = test: Antitumor activity against DMS 273 cell line; conditions: Homo sapiens, read-out: Log LC50 (the source's name) (converted); method in brief: as §1
# DLD-1 = test: Antitumor activity against DLD-1 cell line; conditions: Homo sapiens; method in brief: as §1
# HCC 2998 = test: Antitumor activity against HCC2998 cell line; conditions: Homo sapiens, read-out: Log LC50 (the source's name) (converted); method in brief: as §1
# SF-268 = test: Antitumor activity against SF-268 cell line; conditions: Homo sapiens; method in brief: as §1
# RXF 393 = test: Antitumor activity against Renal cancer RXF-393 cell line; conditions: Homo sapiens; method in brief: as §1
# OVCAR-4 = test: Antitumor activity against OVCAR-4 cell line; conditions: Homo sapiens; method in brief: as §1
# LOX IMVI [3] = test: Antitumor activity against LOX IMV cell line; conditions: Homo sapiens, read-out: Log LC50 (the source's name) (converted); method in brief: as §1
compound,measurement,setting,value
CC(=O)OC1CCCn2c1nc1c2C(=O)C(C)=C(N2CC2)C1=O (stereo not given),LC50,A549,32.4 µM
same,CC50,CCRF-CEM,> 100 µM
same,CC50,COLO 205,18.2 µM
same,LC50,DMS-114,7.76 µM
same,LC50,EKVX,3.98 µM
same,CC50,HCT-116,17.8 µM
same,LC50,HOP-62,1.82 µM
same,CC50,HL-60,> 100 µM
same,CC50,HOP-92,> 100 µM
same,CC50,HT-29,1.82 µM
same,CC50,K562,> 100 µM
same,CC50,KM12,5.25 µM
same,LC50 (concentration lethal to 50% of cells),KM-20L2,4.68 µM
same,LC50,IGROV-1,30.9 µM
same,LC50,LXFL 529,4.9 µM
same,LC50,M14,0.794 µM
same,LC50,M19-MEL,35.5 µM
same,LC50,LOX IMVI [1],5.37 µM
same,LC50,MOLT-4,> 100 µM
same,LC50,Malme-3M,2.34 µM
same,LC50,NCI-H522,3.72 µM
same,LC50,NCI-H226,3.98 µM
same,CC50,OVCAR-8,5.62 µM
same,LC50,OVCAR-3,6.31 µM
same,CC50,NCI-H23,3.98 µM
same,CC50,NCI-H322M,26.9 µM
same,CC50,NCI-H460,0.676 µM
same,LC50,OVCAR-5,4.9 µM
same,CC50,RPMI-8226,> 100 µM
same,CC50,CAKI-1,3.31 µM
same,LC50,786-0,43.7 µM
same,CC50,A498,1.29 µM
same,CC50,ACHN,25.7 µM
same,LC50,SN12C,4.17 µM
same,LC50,TK-10,25.1 µM
same,LC50 (concentration lethal to 50% of cancer cells),UO-31,20 µM
same,CC50,SK-MEL-2,3.8 µM
same,LC50 (concentration lethal to 50% of cells),SF-539,14.1 µM
same,LC50,SNB-19,5.89 µM
same,CC50,SNB-,33.1 µM
same,CC50,SR,> 100 µM
same,LC50,SW-620,53.7 µM
same,LC50,SK-MEL-5,0.661 µM
same,LC50,SNB-75,4.57 µM
same,CC50,SK-OV-3,7.08 µM
same,LC50,SK-MEL-28,6.03 µM
same,LC50,UACC-257,3.8 µM
same,LC50,U-251,3.39 µM
same,CC50,UACC-62,4.9 µM
same,Mean log LC50,[2],-5.04
same,CC50,DMS-273,5.37 µM
same,LC50,DLD-1,87.1 µM
same,CC50,HCC 2998,3.09 µM
same,LC50,SF-268,0.692 µM
same,LC50,RXF 393,4.68 µM
same,LC50,OVCAR-4,5.89 µM
CC(=O)OC1CCn2c1nc1c2C(=O)C(C)=C(N2CC2)C1=O (stereo not given),CC50,LOX IMVI [3],< 0.01 µM
same,LC50,Malme-3M,0.055 µM
same,LC50,SK-MEL-5,< 0.01 µM
same,Mean log LC50,[2],-6.61
